Assay results as given in ChEMBL document CHEMBL1142138, “Development of a novel dicistronic reporter-selectable hepatitis C virus replicon suitable for high-throughput inhibitor screening” (Antimicrob Agents Chemother, 2007).

Tests used:
[1] = target: RNA-directed RNA polymerase (Hepacivirus hominis, UniProt O39930); test: Inhibition of recombinant HCV 1b BK NS5B polymerase by primer/template-directed transcription assay; design: species or system Hepatitis C virus subtype 1b
Outline: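 Recombinant genotype 1b (strain BK) NS5B with biotin-dG12 primer (5 pmol) and poly(rC)300 template (0.5 pmol). Enzyme-started, 30 min at 30°C, EDTA stop, DEAE filter capture, scintillation counting. Final DMSO 1%. IC50 fitted from triplicate cpm.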

[2] = tested on: Hepatitis C virus; test: Antiviral activity against HCV 1b con1 in dual-reporter HCV replicon Huh7 cells by measuring hRLuc reporter activity after 72 hrs; type: functional, organism-based, Hepacivirus hominis; details: genotype 1b con1, Huh-7, 72 h
Outline: (§1)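 Replicon cells seeded at 2 x 10^4/well in DMEM without selection antibiotics. Eight threefold serial compound dilutions added, final 320 to 0.1 µM (IFN 10 to 0.003 IU/ml). After 3 days at 37°C, medium removed and hRLuc activity read with a dual-luciferase reporter kit. Percent inhibition was taken relative to compound-free control and EC50 derived.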

[3] = Cytotoxicity against dual-reporter HCV replicon Huh7 cells by measuring XTT end points after 72 hrs; type: cell-based, Huh-7; details: human
Outline: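 Cells were seeded at 2 x 10^4/well without selection antibiotics and exposed to eight threefold dilutions, final 320 to 0.1 µM, for 3 days. XTT (final 200 µg/ml) and phenazine methosulfate (final 1 mM) were then added. After 4 h, formazan was read at 450 nm against a 650 nm reference, and percent inhibition calculated versus control.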

[4] = tested on: Hepatitis C virus; test: Antiviral activity against HCV 1b con1 in HCV 1b in dicistronic reporter selectable HCV replicon Huh7 cells by measuring hRLuc reporter activity after 72 hrs; type: functional, organism-based, Hepacivirus hominis; details: genotype 1b con1, Huh-7, 72 h; outline: as §1
[5] = Selectivity index, CC50 for dual-reporter HCV replicon Huh7 cells to EC50 against HCV 1 in dual-reporter HCV replicon Huh7 cells; type: functional, Huh-7
Outline: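 Dual-reporter replicon cells: hRLuc from the replicon, FLuc in the nucleus. Seeded at 2 x 10^4/well without selection antibiotics, then eight threefold compound dilutions (final 320 to 0.1 µM). After 3 days, XTT/PMS for 4 h read at 450/650 nm, then FLuc and hRLuc luminescence. Percent inhibition calculated from the luciferase and XTT signals. Index = CC50/EC50.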

[6] = Cytotoxicity against dual-reporter HCV replicon Huh7 cells by measuring FLuc reporter activity after 72 hrs; type: cell-based, Huh-7; details: human
Outline: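 DDR cells carry a nuclear FLuc reporter. They were seeded at 2 x 10^4/well without selection antibiotics and given eight threefold compound dilutions, final 320 to 0.1 µM. After 3 days, medium was removed and FLuc read with a dual-luciferase kit. Percent inhibition was calculated versus compound-free control.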

[7] = tested on: Hepatitis C virus; test: Antiviral activity against HCV 1b con1 in dual-reporter HCV replicon Huh7 cells assessed as inhibition of HCV RNA after 72 hrs by RT-PCR; type: functional, organism-based, Hepacivirus hominis; details: genotype 1b con1, Huh-7, 72 h
Outline: (§2)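 Cells were then PBS-washed and total RNA extracted. HCV RNA and GAPDH mRNA were quantified by TaqMan RT-PCR against standard curves, and HCV was normalized to GAPDH at each concentration. Percent inhibition was computed versus DMSO-treated wells, giving EC50. Reactions were also run without reverse transcriptase.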

[8] = tested on: Hepatitis C virus; test: Antiviral activity against HCV 1b con1 in dicistronic reporter selectable HCV replicon Huh7 cells assessed as inhibition of HCV RNA after 72 hrs by RT-PCR; type: functional, organism-based, Hepacivirus hominis; details: genotype 1b con1, Huh-7, 72 h; outline: as §2

Sequence of RNA-directed RNA polymerase (O39930 whole entry): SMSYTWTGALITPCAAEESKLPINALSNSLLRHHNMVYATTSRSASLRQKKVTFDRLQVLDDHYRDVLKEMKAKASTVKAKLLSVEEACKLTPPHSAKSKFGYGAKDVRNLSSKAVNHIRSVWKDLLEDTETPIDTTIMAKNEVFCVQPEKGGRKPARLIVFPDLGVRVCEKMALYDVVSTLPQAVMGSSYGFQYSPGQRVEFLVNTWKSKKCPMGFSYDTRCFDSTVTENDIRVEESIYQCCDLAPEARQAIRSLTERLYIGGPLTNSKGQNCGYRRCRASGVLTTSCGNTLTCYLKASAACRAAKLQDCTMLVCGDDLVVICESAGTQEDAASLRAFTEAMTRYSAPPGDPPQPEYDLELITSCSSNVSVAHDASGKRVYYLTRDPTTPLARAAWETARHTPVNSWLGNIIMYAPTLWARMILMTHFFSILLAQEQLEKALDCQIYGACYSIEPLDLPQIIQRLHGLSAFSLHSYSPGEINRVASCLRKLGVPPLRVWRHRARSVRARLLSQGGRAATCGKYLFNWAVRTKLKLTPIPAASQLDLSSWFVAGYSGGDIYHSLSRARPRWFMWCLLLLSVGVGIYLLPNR

In the case of `COc1cc(OC)c(CCC2(C3CCCC3)CC(O)=C(Sc3nc4nc(C)cc(C)n4n3)C(=O)O2)cc1Cl` (stereo unspecified), the IC50 [1] is reported as 0.014 µM, the EC50 [2] is reported as 1.7 µM and the CC50 at 72 h [3] is reported as > 320 µM. For the same compound, the EC50 [4] was 3.3 µM, the Selectivity index [5] was >188.2 and the CC50 at 72 h [6] was > 320 µM. For the same compound, the EC50 [7] was 3.2 µM and the EC50 [8] was 2.4 µM.
`OC[C@H]1O[C@@H](n2cnc3cc(Cl)c(Cl)cc32)[C@H](O)[C@@H]1O` [DICHLORORIBOBENZIMIDAZOLE] showed an EC50 [2] of 34.1 µM, a CC50 at 72 h [3] of 40.4 µM and a Selectivity index [5] of 0.7. The CC50 at 72 h [6] was 60.7 µM.
`Cc1cc(SC2=C(O)OC(CCc3ccc(O)cc3)(C3CCCC3)CC2=O)c(C(C)(C)C)cc1N` (stereo unspecified) gave an EC50 [2] of 115 µM, a CC50 at 72 h [3] of 242 µM and a Selectivity index [5] of 0.9. The CC50 at 72 h [6] was 116 µM.
